Data taken from ChEMBL document CHEMBL3734686, “Synthesis, Photophysical Properties, and Biological Evaluation of trans-Bisthioglycosylated Tetrakis(fluorophenyl)chlorin for Photodynamic Therapy” (J Med Chem, 2015).
pEC50: −log10 of the molar value.

Key:
[1] = system: HeLa; test: Photocytotoxicity against human HeLa cells assessed as cell survival preincubated for 24 hrs followed by irradiation at 16 J/cm2 measured at 24 hrs by WST-8 assay; format: functional, cell-based; details: light or radiation study
Outline: (§1)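 Cells (5 × 10^3/well) in DMEM with 10% FCS, 24 h at 37°C, 5% CO2; photosensitizer 1–50000 nM (1% DMSO final) for 24 h, washed, fresh medium. Irradiated with 100-W halogen lamp through λ>500 nm or λ>600 nm cutoff filter to 16 J·cm−2; WST-8 absorbance at 450 nm 24 h later, survival normalized to no-drug wells.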

[2] = system: T98G; test: Photocytotoxicity against human T98G cells assessed as cell survival preincubated for 24 hrs followed by irradiation at 16 J/cm2 measured at 24 hrs by WST-8 assay; format: functional, cell-based; details: light or radiation study; outline: as §1
[3] = Induction of reactive oxygen generation assessed as quantum yield of hydrogen peroxide generation in O2 saturated PBS containing 1% DMSO under photoirradiation by spectrometry relative to control hematoporphyrin; format: physicochemical; details: buffer
Outline: (§2)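 Photosensitizer (1.00 µM) with HPF (2.00 µM) in PBS containing 1% DMSO, oxygenated 1 min, irradiated with 100-W halogen lamp through λ>500 nm cutoff filter at 37°C; hematoporphyrin as reference.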

[4] = system: HeLa; test: Dark cytotoxicity against human HeLa cells at 0.5 uM assessed as cell survival preincubated for 24 hrs measured by WST-8 assay in absence of photoirradiation; format: cell-based
Outline: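 HeLa cells were seeded at 5 × 10^3 per well in DMEM with 10% FCS and grown for 24 h at 37°C. They were then exposed for 24 h to 0.5 µM photosensitizer (1% DMSO final), washed, and not irradiated. Viability was read 24 h later by WST-8 absorbance at 450 nm and expressed as percent of untreated wells.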

[5] = system: 4T1; test: Photocytotoxicity against mouse 4T1 cells assessed as cell survival preincubated for 24 hrs followed by irradiation at 16 J/cm2 measured at 24 hrs by WST-8 assay; format: functional, cell-based; details: 4T1, light or radiation study; outline: as §1
[6] = Induction of reactive oxygen generation assessed as quantum yield of hydroxyl radical generation in O2 saturated PBS containing 1% DMSO under photoirradiation by spectrometry relative to control hematoporphyrin; format: physicochemical; details: buffer; outline: as §2
[7] = Photocytotoxicity against mouse B16-F1 cells assessed as cell survival preincubated for 24 hrs followed by irradiation at 16 J/cm2 measured at 24 hrs by WST-8 assay; format: functional, cell-based; details: B16-F1, light or radiation study; outline: as §1
[8] = system: U-251; test: Photocytotoxicity against human U251 cells assessed as cell survival preincubated for 24 hrs followed by irradiation at 16 J/cm2 measured at 24 hrs by WST-8 assay; format: functional, cell-based; details: U-251, light or radiation study; outline: as §1
[9] = system: HeLa; test: Drug uptake in human HeLa cells at 0.1 uM after 24 hrs by spectrophotometrical analysis; format: ADME, cell-based
Outline: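 HeLa cells (2.5 × 10^6/well) in DMEM with 10% FCS, preincubated 24 h at 37°C; photosensitizer added to 0.1 µM final (1% DMSO) for 24 h, two wells each. Cells washed twice with PBS, lysed in DMSO, Soret-band absorbance read against DMSO calibration; mean of three replicate experiments.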

[10] = Photocytotoxicity against rat RGK1 cells assessed as cell survival preincubated for 24 hrs followed by irradiation at 16 J/cm2 measured at 24 hrs by WST-8 assay; format: functional, cell-based; details: RGK1, light or radiation study; outline: as §1
[11] = Photocytotoxicity against human U87 cells assessed as cell survival preincubated for 24 hrs followed by irradiation at 16 J/cm2 measured at 24 hrs by WST-8 assay; format: functional, cell-based, U-87MG ATCC; details: U-87 MG, light or radiation study; outline: as §1
[12] = Induction of reactive oxygen generation assessed as quantum yield of singlet oxygen generation in O2 saturated D2O containing 0.1% DMSO by spectrometry; format: physicochemical
Outline: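 Photosensitizer in D2O with 0.1% DMSO, absorbance set to 0.4 at its excitation wavelength, oxygen-purged 1 min; singlet-oxygen luminescence recorded with NIR photomultiplier cooled to 193 K; TPPS as reference.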

[13] = Ratio of drug level in tumor to skin in iv dosed BDXI rat implanted with rat LSBD1 cells after 24 hrs; format: ADME, organism-based; details: in vivo

Row | Ratio [3] | Ratio [6] | Drug uptake [9] | Activity [12] | Structure (SMILES) | pEC50 [1] | Activity [4] | also measured
1 | – | – | – | – | OC[C@H]1O[C@@H](Oc2ccc(/C3=C4\C=CC(=N4)C(c4ccc(O[C@@H]5O[C@H](CO)[C@@H](O)[C@H](O)[C@H]5O)cc4)C4=N/C(=C(/c5ccc(O[C@@H]6O[C@H](CO)[C@@H](O)[C@H](O)[C@H]6O)cc5)c5ccc([nH]5)/C(c5ccc(O[C@@H]6O[C@H](CO)[C@@H](O)[C@H](O)[C@H]6O)cc5)=C5/C=CC3=N5)C=C4)cc2)[C@H](O)[C@@H](O)[C@@H]1O (stereo partly drawn) | 5.30 | – | –
2 | 0.8 | 7.7 | Active | 0.16 | OC[C@H]1O[C@@H](Sc2c(F)c(F)c(/C3=C4\C=CC(=N4)C(c4c(F)c(F)c(F)c(F)c4F)C4=N/C(=C(/c5c(F)c(F)c(S[C@@H]6O[C@H](CO)[C@@H](O)[C@H](O)[C@H]6O)c(F)c5F)c5ccc([nH]5)/C(c5c(F)c(F)c(F)c(F)c5F)=C5/C=CC3=N5)C=C4)c(F)c2F)[C@H](O)[C@@H](O)[C@@H]1O (stereo partly drawn) | 8.00 | Non-toxic | pEC50 [2]: 8.00; pEC50 [5]: 8.00; pEC50 [7]: 9.00; pEC50 [8]: 8.00; pEC50 [10]: 8.00; pEC50 [11]: 8.00
3 | – | – | – | 0.72 | O=S(=O)(O)c1ccc(-c2c3nc(c(-c4ccc(S(=O)(=O)O)cc4)c4ccc([nH]4)c(-c4ccc(S(=O)(=O)O)cc4)c4nc(c(-c5ccc(S(=O)(=O)O)cc5)c5ccc2[nH]5)C=C4)C=C3)cc1 | – | – | –
4 | 1.7 | 1.1 | Active | 0.17 | CN1CC2C3=N/C(=C(/c4c(F)c(F)c(S[C@@H]5O[C@H](CO)[C@@H](O)[C@H](O)[C@H]5O)c(F)c4F)C4=N/C(=C(/c5c(F)c(F)c(S[C@@H]6O[C@H](CO)[C@@H](O)[C@H](O)[C@H]6O)c(F)c5F)c5ccc([nH]5)/C(c5c(F)c(F)c(S[C@@H]6O[C@H](CO)[C@@H](O)[C@H](O)[C@H]6O)c(F)c5F)=C5/C=CC(=N5)C3c3c(F)c(F)c(S[C@@H]5O[C@H](CO)[C@@H](O)[C@H](O)[C@H]5O)c(F)c3F)C=C4)C2C1 (stereo partly drawn) | 7.30 | Non-toxic | –
5 | 1 | 1 | – | – | CC1=C(CCC(=O)O)c2cc3[nH]c(cc4nc(cc5[nH]c(cc1n2)c(C)c5C(C)O)C(C)=C4C(C)O)c(C)c3CCC(=O)O (stereo not drawn) [HEMATOPORPHYRIN] | – | – | –
6 | – | – | – | – | Oc1cccc(-c2c3nc(c(-c4cccc(O)c4)c4ccc([nH]4)c(-c4cccc(O)c4)c4nc(c(-c5cccc(O)c5)c5ccc2[nH]5)CC4)C=C3)c1 [TEMOPORFIN] | – | – | Ratio [13]: 3
